Data from ChEMBL document CHEMBL2021854, “2-Aminopyrimidine based 4-aminoquinoline anti-plasmodial agents. Synthesis, biological activity, structure-activity relationship and mode of action studies” (Eur J Med Chem, 2012).
Values after ≈ are worked out from the molar mass of the structure shown.

Key:
Plasmodium falciparum [1] = assay: Antiplasmodial activity chloroquine-sensitive Plasmodium falciparum 3D7 infected in human A+ erythrocytes assessed as inhibition of [3H]-hypoxanthine incorporation after 24 hrs by scintillation counting; assay type: functional, organism-based
Plasmodium falciparum [2] = assay: Antiplasmodial activity chloroquine-resistant Plasmodium falciparum K1 infected in human A+ erythrocytes assessed as inhibition of [3H]-hypoxanthine incorporation after 24 hrs by scintillation counting; assay type: functional, organism-based
Plasmodium falciparum [3] = assay: Resistant factor, ratio of IC50 for chloroquine-resistant Plasmodium falciparum K1 to IC50 for chloroquine-sensitive Plasmodium falciparum 3D7; assay type: functional
Outline: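 Resistance factor computed as IC50 against K1 divided by IC50 against 3D7, both from the [3H]hypoxanthine incorporation assay.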

[4] = Inhibition of beta-hematin formation assessed as Ferriprotoporphyrin IX biomineralisation at 1 mg/ml after 24 hrs; assay type: functional
Outline: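 Hemin chloride (0.5 mg/ml in DMSO) mixed with 0.5 M sodium acetate buffer pH 4.4 and drug or solvent control, incubated 37 °C for 24 h. Pellet washed with DMSO to remove unreacted hemin, dissolved in 0.1 N NaOH, absorbance read at 405 nm; percent inhibition relative to control. Highest concentration tested 1 mg/ml.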

[5] = Cytotoxicity against cat CRFK cells assessed as cell viability by colorimetric formazan-based MTS assay; parameters: species or system Felis catus; conditions: CRFK cells
[6] = test system: Feline infectious peritonitis virus; assay: Antiviral activity against FIPV infected in cat CRFK cells assessed as inhibition of virus-induced cytopathic effect after 4 days by colorimetric formazan-based MTS assay; assay type: functional, cell-based; conditions: Alphacoronavirus 1, CRFK, 96 h
Felid alphaherpesvirus 1 = assay: Antiviral activity against Feline herpesvirus infected in cat CRFK cells assessed as inhibition of virus-induced cytopathic effect after 4 days by colorimetric formazan-based MTS assay; assay type: functional, organism-based; conditions: Felid alphaherpesvirus 1, CRFK, 96 h
[7] = test system: Vesicular stomatitis virus; assay: Antiviral activity against Vesicular stomatitis virus infected in HEL cells assessed as inhibition of virus-induced cytopathogenicity after 4 days; assay type: functional, organism-based; conditions: 96 h
Outline: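 Confluent HEL or HeLa monolayers infected with 100 CCID50 of virus in the presence of varying compound concentrations.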

[8] = Cytotoxicity against human HEL cells assessed as minimum compound concentration required to causes microscopically detectable alteration of normal cell morphology; assay type: cell-based
Outline: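 Confluent, non-proliferating cell cultures were exposed to the compounds. The endpoint was the minimum concentration producing a microscopically detectable alteration of normal cell morphology.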

HeLa = assay: Cytotoxicity against human HeLa cells assessed as cell viability by colorimetric formazan-based MTS assay

Structure (SMILES)	IC50 (Plasmodium falciparum [1])	IC50 (Plasmodium falciparum [2])	Ratio IC50 (Plasmodium falciparum [3])	inhibition [4]	other results
Cc1nc(NCCCNc2ccnc3cc(Cl)ccc23)nc(-c2ccc([N+](=O)[O-])cc2)c1C(=O)OC(C)C	500 nM	176 nM	0.3518	94%	–
CCOC(=O)c1c(C)nc(NCCCC(C)CNc2ccnc3cc(Cl)ccc23)nc1-c1ccccc1 (configuration not stated)	287 nM	860 nM	3	–	–
CC(=O)N[C@H]1[C@@H](OP(=O)(O)OP(=O)(O)OC[C@H]2O[C@@H](n3ccc(=O)[nH]c3=O)[C@H](O)[C@@H]2O)O[C@H](CO)[C@@H](O)[C@@H]1O[C@@](C)(OP(=O)(O)O)C(=O)O	–	–	–	–	CC50 [5]: 15.8 µg/mL (≈ 20.4 µM); EC50 [6]: 1.5 µg/mL (≈ 1.93 µM); EC50 (Felid alphaherpesvirus 1): 0.8 µg/mL (≈ 1.03 µM)
Cc1nc(NCCCCNc2ccnc3cc(Cl)ccc23)nc(-c2cccc([N+](=O)[O-])c2)c1C(=O)OC(C)C	697 nM	192 nM	0.2756	92%	–
Nc1nc2c(ncn2COCCO)c(=O)[nH]1 [ACYCLOVIR]	–	–	–	–	EC50 [7]: > 250000 nM; MCC [8]: > 250 µM; CC50 (HeLa): 541000 nM
